An excerpt weighted towards active compounds, which were near 2.4% of everything screened.
DNA FID counter: compounds displacing fluorescent DNA intercalator, primary screen, artefact control for HCV NS3 helicase inhibitor project, biochemical, FID fluorescence. DNA fluorescent intercalator displacement. inhibition, % at 7.9 µM. 290,000 compounds, 0.17% hits. AID 1845, 2009; in the data active = inhibition above about 37%;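 note: 0% = vehicle and 100% = reference compound; higher means more ethidium bromide displaced from hairpin DNA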
TMEM16A inh: TMEM16A chloride channel inhibitors, primary screen, cell-based, HTS. Anoctamin-1 (Mus musculus), Q8BHY3. HEK293 TMEM16A/YFP iodide influx fluorescence, ionomycin. normalized B-score (activity score, 25-100; higher = stronger inhibition) at 10 µM. 310,000 compounds, 1.2% hits. AID 588511, 2011;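 active = ratio plate-corrected score three or more library SD toward inhibition, starting fluorescence score within five deviations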;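 note: score derived from kinetic fluorescence span divided by baseline fluorescence per well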
UBC13 inh: UBC13 polyubiquitin chain formation inhibitors, primary screen, biochemical, TR-FRET, uHTS; AID 485273, 2010; inhibition, % at 20 µM; 330,000 compounds, 0.47% hits; in the data active = inhibition above about 45%, passing the limit was not always enough
Target sequence (P61088 whole entry, looked up): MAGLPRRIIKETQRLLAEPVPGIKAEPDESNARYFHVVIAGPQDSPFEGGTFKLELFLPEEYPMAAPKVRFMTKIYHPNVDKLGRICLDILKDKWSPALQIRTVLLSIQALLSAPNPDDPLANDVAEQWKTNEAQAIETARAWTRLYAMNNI
ANO1 activ: TMEM16A chloride channel activators or potentiators, primary screen, cell-based, HTS. Anoctamin-1 (Mus musculus), Q8BHY3. 340,000 compounds, 0.3% hits. B-score at 10 µM. HEK293 TMEM16A/YFP-H148Q/I152L, iodide quench fluorescence; stronger effect = lower value;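 active = fluorescence-ratio B-score plate-corrected deviation score at least 3 library SD below zero, with starting fluorescence score within 5 deviations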;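 note: channel opened by trigger with iodide after compound preincubation; score built on the fluorescence ratio of max minus min over baseline; more negative score means more quench and so TMEM16A activation or potentiation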
Apaf1 inhib: inhibitors of human Apaf-1 apoptosome, primary screen, biochemical, DEVD-Rh110 fluorescence, uHTS | Apoptotic protease-activating factor 1 (Homo sapiens), O14727 | reconstituted apoptosome caspase-3 activity | inhibition, % at 20 µM | 330,000 compounds, 0.71% hits | AID 489030, 2010; active = inhibition of at least 40% at 20 µM;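 note: plate controls were DMSO wells for no effect and DEVD-CHO caspase inhibitor wells for full effect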
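System – cell-free apoptosome with Apaf-1, procaspase-3 and caspase-9 · Buffer or medium – pH 7.5 Hepes buffer with CHAPS, BSA, DTT · Also added – cytochrome c with DEVD-Rh110 · Times – 30 min compound preincubation, 50 min activation, room temperature · Technique – Rh110 fluorescence intensity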
Active calls of the source: *; i = inactive; x = no result given.

SMILES	DNA FID counter	TMEM16A inh	UBC13 inh	ANO1 activ	Apaf1 inhib
COc1ccc2cc(C(c3nnnn3C(C)(C)C)N3CCc4ccccc4C3)c(=O)[nH]c2c1 (configuration not stated)	2	i	-11	x	31
CC(=O)Nc1ccc(C(=O)CN2C(=O)CSC2=O)cc1	1	i	6	i	-4
COc1ccc(Cl)cc1NC(=O)CSc1sc2c(O)cc(=O)[nH]c2c1C#N	-12	i	1	i	11
O=C(CCCSc1nnc(SCCCC(=O)c2ccc(F)cc2)s1)c1ccc(F)cc1	-10	25*	-12	i	8
C=CCc1ccccc1OCCSc1nc2ccc([N+](=O)[O-])cc2s1	0	i	6	i	7
CCN(CC)N=Nc1ccc(S(N)(=O)=O)cc1	-6	i	0	-6.1*	-9
Cc1ccc(C(C#N)c2ccc(C(=O)c3ccc(F)cc3)cc2)cc1 (configuration not stated)	-9	25*	2	i	8
Cc1nn(-c2ccccc2)c(Cl)c1/C=C1\SC(=S)NC1=O	-23	100*	-11	i	-10
O=C(COC(=O)C1CC2C=CC1C2)Nc1cccc(S(=O)(=O)N2CCCCCC2)c1 (configuration not stated)	-26	100*	8	i	21
CC(C)(C)c1ccc(C(=O)Nc2sc3c(c2C(=O)O)CCC3)cc1	4	100*	-10	i	17
ONc1cccnc1-n1nc(C(F)(F)F)cc1C(F)(F)F	-7	i	-49	x	47*
C#CCOCCOCCOCCNc1nc(N2CCN(C(=O)CCCCCCCCCCNC(=O)[C@H](CO)n3cc(CCCSC)nn3)CC2)nc(N2CCN(C(=O)CCCCCCCCCCNC(=O)[C@H](CCCCN)n3cc(C[C@@H](C)CC)nn3)CC2)n1	x	i	118*	x	68*
COc1ccc(OC)c(C2=Nn3c(nnc3-c3cccc(OC(C)C)c3)SC2)c1	-2	i	10	-5*	17
CN(C)Cc1ccccc1Sc1ccc2c(c1)CCCC2	x	i	14	i	12
Clc1ccc(COc2cccc(CNCc3ccncc3)c2)cc1	18	100*	2	i	-1
CCCCn1c(SCC(=O)NC(C)(C)C)nnc1-c1ccco1	-17	25*	7	i	-17
COc1ccc([N+](=O)[O-])cc1N(CC(=O)NCCCOC(C)C)S(C)(=O)=O	2	i	-6	i	3
C#CCOCCOCCOCCNc1nc(N2CCN(C(=O)CCCCCCCCCCNC(=O)Cn3cc(CCCCCN)nn3)CC2)nc(N2CCN(C(=O)CCCCCCCCCCNC(=O)[C@H](CO)n3cc(CCCCCN)nn3)CC2)n1	x	i	117*	i	63*
N#CC(C#N)=NNc1ccc(S(=O)(=O)N2CCCCC2)cc1	-15	100*	-10	i	1
C[C@H](CO)N1C[C@H](C)[C@@H](CN(C)S(C)(=O)=O)Oc2ccc(NC(=O)CCN3CCOCC3)cc2C1=O	x	x	0	x	-2
COc1cccc(-c2noc(-c3ccc(Cl)nc3)n2)c1	-1	i	0	i	13
Cc1c(N=Cc2cccs2)c(=O)n(-c2ccccc2)n1C	-2	100*	-11	i	-182
COc1cc(O)c(C(=O)O)c(CCc2ccccc2)c1	x	x	x	x	8
Cc1cccc(C)c1NC(=S)Nc1ccc(Cl)c(Cl)c1	3	i	8	i	7
CCOc1ccc(S(=O)(=O)NCc2ccncc2)cc1	0	25*	-3	i	4
COc1ccc(CCNC(=O)c2ccc(CN3CCC(Cc4ccccc4)CC3)cc2)cc1OC	19	i	18	-6.9*	9
COc1ccc(-c2nc(CS(=O)(=O)CC(=O)NCc3ccc(F)cc3)c(C)o2)cc1	-39	i	-2	i	12

High-throughput results: PubChem, several laboratories
